Data from ChEMBL document CHEMBL1143825, “Evolution of resistant M414T mutants among hepatitis C virus replicon cells treated with polymerase inhibitor A-782759” (Antimicrob Agents Chemother, 2007).
Active and inactive are the calls of the source. The calls are words filed in the database; no cut-off is given here.

Legend:
Hepatitis C virus [1] = assay: Inhibition of RNA copy numbers in HCV 1b-N replicon cells with NS5B M414T mutant at 100 times EC50 after 4 days; type: functional, Hepacivirus hominis, genotype 1b strain N; set-up: scale not given: the % may be the effect or the level left
Method in brief: (§1)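 1b-N replicon cells treated with compound for 4 days, with a no-compound control. Total RNA was extracted and HCV RNA copy number quantified by TaqMan real-time RT-PCR, normalised per 1 pg total RNA.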

Hepatitis C virus [2] = assay: Inhibition of RNA copy numbers in HCV 1b-N replicon cells with NS5B M414T mutant at 10 times EC50 after 4 days; type: functional, Hepacivirus hominis, genotype 1b strain N; set-up: scale not given: the % may be the effect or the level left; method in brief: as §1
Hepatitis C virus [3] = assay: Antiviral activity against HCV 1b-N; type: functional, organism-based, Hepacivirus hominis; details: genotype 1b strain N
Method in brief: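 1b-N subgenomic replicon cells, grown in DMEM with 10% FBS, blasticidin and G418, seeded at 4,000 cells/well with eight serial compound dilutions. Replicon RNA copy number was quantified by TaqMan real-time RT-PCR, and EC50 was taken as the concentration giving 50% inhibition of copy number.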

Hepatitis C virus [4] = assay: Inhibition of RNA copy numbers in HCV 1b-N replicon cells with NS5B M414T mutant at EC50 after 4 days; type: functional, Hepacivirus hominis, genotype 1b strain N; set-up: scale not given: the % may be the effect or the level left; method in brief: as §1
Hepatitis C virus [5] = assay: Decrease in NS5B M414T mutant in HCV 1b-N replicon cells treated with 7000 nM assessed as mutant level after drug withdrawal on day 4 and measured upto day 28; type: functional, organism-based; details: Hepacivirus hominis; genotype 1b strain N
Method in brief: (§2)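 Replicon cells, 2 × 10⁵ per 10-cm dish, received inhibitor for 4 days, then drug was removed and culture continued to day 28, splitting 1:10 at 90% confluence. Cells were trypsinised and PBS-washed before RNA extraction. %M414T was measured by RT, first-round PCR, then allele-specific SYBR green real-time PCR as 100 × M414T/(M414T + wild-type copies), mean of three experiments.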

Hepatitis C virus [6] = assay: Increase in NS5B M414T mutant levels in HCV 1b-N replicon cells at 70 nM after 2 days relative to baseline; type: functional, Hepacivirus hominis, genotype 1b strain N
Method in brief: (§3)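 1b-N replicon cells, 2 × 10⁴ per well, were exposed to inhibitor for up to 4 days, PBS-washed, and total RNA extracted. RNA was reverse transcribed at 50°C for 50 min, then NS5B was amplified by first-round PCR for 25 cycles. Allele-specific SYBR green real-time PCR used M414-wild-type or T-specific antisense primers. %M414T = 100 × M414T/(M414T + wild-type copies), mean of three experiments.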

Hepatitis C virus [7] = assay: Increase in NS5B M414T mutant levels in HCV 1b-N replicon cells at 700 nM after 4 days relative to baseline; type: functional, Hepacivirus hominis, genotype 1b strain N; method in brief: as §3
Hepatitis C virus [8] = assay: Increase in NS5B M414T mutant levels in HCV 1b-N replicon cells at 7000 nM after 3 days relative to baseline; type: functional, Hepacivirus hominis, genotype 1b strain N; method in brief: as §3
Hepatitis C virus [9] = assay: Decrease in NS5B M414T mutant in HCV 1b-N replicon cells treated with 700 nM assessed as mutant level after drug withdrawal on day 4 and measured upto day 28; type: functional, organism-based; details: Hepacivirus hominis; genotype 1b strain N; method in brief: as §2
Hepatitis C virus [10] = assay: Increase in NS5B M414T mutant levels in HCV 1b-N replicon cells at 700 nM after 2 days relative to baseline; type: functional, Hepacivirus hominis, genotype 1b strain N; method in brief: as §3
Hepatitis C virus [11] = assay: Decrease in NS5B M414T mutant in HCV 1b-N replicon cells treated with 700 nM assessed as mutant level after drug withdrawal on day 4 and measured at day 10; type: functional, Hepacivirus hominis, genotype 1b strain N; set-up: scale not given: the % may be the effect or the level left; method in brief: as §2
Hepatitis C virus [12] = assay: Increase in NS5B M414T mutant levels in HCV 1b-N replicon cells at 7000 nM after 2 days relative to baseline; type: functional, Hepacivirus hominis, genotype 1b strain N; method in brief: as §3
Hepatitis C virus [13] = assay: Increase in NS5B M414T mutant levels in HCV 1b-N replicon cells at 700 nM after 3 days relative to baseline; type: functional, Hepacivirus hominis, genotype 1b strain N; method in brief: as §3
Hepatitis C virus [14] = assay: Decrease in NS5B M414T mutant in HCV 1b-N replicon cells treated with 70 nM assessed as mutant level after drug withdrawal on day 4 and measured at day 18 and 28; type: functional, Hepacivirus hominis, genotype 1b strain N; set-up: scale not given: the % may be the effect or the level left; method in brief: as §2
Hepatitis C virus [15] = assay: Decrease in NS5B M414T mutant in HCV 1b-N replicon cells treated with 70 nM assessed as mutant level after drug withdrawal on day 4 and measured at day 10; type: functional, Hepacivirus hominis, genotype 1b strain N; set-up: scale not given: the % may be the effect or the level left; method in brief: as §2
Hepatitis C virus [16] = assay: Increase in NS5B M414T mutant levels in HCV 1b-N replicon cells at 70 nM after 3 days relative to baseline; type: functional, Hepacivirus hominis, genotype 1b strain N; method in brief: as §3
Hepatitis C virus [17] = assay: Increase in NS5B M414T mutant levels in HCV 1b-N replicon cells at 70 nM after 4 days relative to baseline; type: functional, Hepacivirus hominis, genotype 1b strain N; method in brief: as §3
Hepatitis C virus [18] = assay: Increase in NS5B M414T mutant levels in HCV 1b-N replicon cells at 7000 nM after 4 days relative to baseline; type: functional, Hepacivirus hominis, genotype 1b strain N; method in brief: as §3

| Structure (SMILES) | Activity (Hepatitis C virus [1]) | Activity (Hepatitis C virus [2]) | EC50 (Hepatitis C virus [3]) | Activity (Hepatitis C virus [4]) | Activity (Hepatitis C virus [5]) | Activity (Hepatitis C virus [6]) | Activity (Hepatitis C virus [7]) | Activity (Hepatitis C virus [8]) | Activity (Hepatitis C virus [9]) | Activity (Hepatitis C virus [10]) | Activity (Hepatitis C virus [11]) | Activity (Hepatitis C virus [12]) | Activity (Hepatitis C virus [13]) | Activity (Hepatitis C virus [14]) | Activity (Hepatitis C virus [15]) | Activity (Hepatitis C virus [16]) | Activity (Hepatitis C virus [17]) | Activity (Hepatitis C virus [18]) |
| --- | --- | --- | --- | --- | --- | --- | --- | --- | --- | --- | --- | --- | --- | --- | --- | --- | --- | --- |
| COc1ccc2c(O[C@@H]3C[C@H]4C(=O)N[C@]5(C(=O)O)C[C@H]5/C=C\CCCCC[C@H](NC(=O)OC5CCCC5)C(=O)N4C3)cc(-c3csc(NC(C)C)n3)nc2c1 [CILUPREVIR] | 99% | 99% | 4 nM | 37% |  |  |  |  |  |  |  |  |  |  |  |  |  |  |
| NC(=O)COc1ccc2c(c1)S(=O)(=O)N=C(c1c(O)c3ccccc3n(NC3CCC3)c1=O)N2 | 99% | 93% | 70 nM | 58% | inactive | 0.8% | 26% | 56% | inactive | 4% | 4% | 12.6% | 28% | 0.3% | 0.9% | 2.5% | 2.5% | 60% |
